Here are results for 3 compounds from ChEMBL document CHEMBL1125212, “Dual-action cephalosporins: cephalosporin 3'-quinolone carbamates” (J Med Chem, 1991).

Experiment [1] has as its system Escherichia coli. The experiment is described as follows: The compound was evaluated for the inhibition of [14C]- Pen G binding to Escherichia coli UB1005 penicillin-binding protein 1a 90 kDa. Summed up:
(§1)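 Membranes from sonicated E. coli UB1005 were solubilized. Binding to penicillin-binding proteins was measured as inhibition of [14C]penicillin G binding.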

A further experiment relates to Micrococcus luteus. The experiment is described as follows: The compound was tested in vitro for minimum inhibitory concentration against Micrococcus luteus ATCC 9341. The class given is functional. Summed up: (§2)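 Agar dilution on Mueller-Hinton agar using 2-fold serial dilutions, giving final 128 to 0.0156 μg/mL (extended to 0.000977 μg/mL where needed). Inoculum was overnight broth culture diluted 100-fold, about 3×10^4 CFU/spot, applied by replicator. MIC read after overnight incubation at 36 °C.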

A further experiment has as its system Proteus mirabilis. Briefly: The compound was tested in vitro for minimum inhibitory concentration against Proteus mirabilis 90. The class given is functional. The method in brief:
(§3)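 Proteus MICs by agar dilution on Mueller-Hinton medium containing 3% agar. Serial 2-fold dilutions gave final 128 to 0.0156 μg/mL (further to 0.000977 μg/mL). Inoculum was overnight broth diluted 100-fold, about 3×10^4 CFU/spot. Plates read after overnight incubation at 36 °C.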

A further experiment relates to Citrobacter freundii. The experiment is described as follows: The compound was tested in vitro for minimum inhibitory concentration against Citrobacter Freundii BS-16. The class given is functional. The method in brief:
as §2

Experiment [2] has as its system Escherichia coli. The experiment is described as follows: Inhibitory activity on replicative DNA biosynthesis in Escherichia coli H560 (permeabilised cells). The class given is functional, organism-based. The method in brief: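 E. coli H560 cells permeabilized with toluene. ATP-dependent incorporation of [3H]thymidine into trichloroacetic acid-insoluble material was measured. IC50 taken as the concentration giving 50% inhibition.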

The species named for experiment [3] is Mus musculus. Briefly: Effective dose against mouse infected with Pseudomonas aeruginosa 8780 (LDs-240). It counts as functional. Summed up:
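CD1 Swiss albino mice (18-20 g) infected intraperitoneally with 0.5 mL of diluted bacterial suspension. Challenge expressed as a multiple of LD50. Drug given subcutaneously at the dorsal neck base within 5 min of infection (1.0 mL), with a second treatment 3 h after infection. Dose range 250 to 0.05 mg/kg. Six mice per group. ED50 by the Reed-Muench method.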

The subject of experiment [4] is Pseudomonas aeruginosa. Briefly: The compound was tested in vitro for minimum inhibitory concentration against Pseudomonas aeruginosa 18S/H. The class given is functional. The method in brief: as §2
Experiment [5] has as its system Escherichia coli. The experiment is described as follows: Minimum inhibitory concentration for inhibition of [14C]- Pen G binding to Escherichia coli UB1005. It counts as functional. Summed up: as §1
In experiment [6] the test system is Staphylococcus aureus. Briefly: (§4) The compound was tested in vitro for minimum inhibitory concentration against Staphylococcus aureus 753. The class given is functional. Summed up: as §2
Experiment [7] has as its system Escherichia coli. Briefly: The compound was evaluated for the inhibition of [14C]- Pen G binding to Escherichia coli UB1005 penicillin-binding protein 3 60 kDa. The method in brief:
as §1

The test system of experiment [8] is Staphylococcus aureus. The experiment is described as follows: The compound was tested in vitro for minimum inhibitory concentration against Staphylococcus aureus 67-0. It counts as functional. Summed up:
as §2

In experiment [9] the test system is Escherichia coli. Briefly: Minimum inhibitory concentration required to inhibit the activity of Escherichia coli UB1005. The class given is functional. Summed up:
as §2

In the next experiment the test system is Enterococcus faecalis. Briefly: The compound was tested in vitro for minimum inhibitory concentration against Enterococcus faecalis ATCC 29212. The class given is functional. The method in brief:
as §2

For experiment [10], the system named is Escherichia coli. Briefly: The compound was evaluated for the inhibition of [14C]- Pen G binding to Escherichia coli UB1005 penicillin-binding protein 1b 90 kDa. The method in brief:
as §1

In experiment [11] the test system is Staphylococcus aureus. Briefly: The compound was tested in vitro for minimum inhibitory concentration against Staphylococcus aureus smith. The class given is functional. Summed up: as §2
In experiment [12] the test system is Escherichia coli. Briefly: The compound was tested in vitro for minimum inhibitory concentration against Escherichia coli ATCC 25922. It counts as functional. Summed up:
as §2

The test system of another experiment is Enterobacter cloacae. Briefly: The compound was tested in vitro for minimum inhibitory concentration against Enterobacter cloacae P99. The class given is functional.
The test system of experiment [13] is Pseudomonas aeruginosa. Briefly: The compound was tested in vitro for minimum inhibitory concentration against Pseudomonas aeruginosa 8780. It counts as functional. The method in brief: as §2
For experiment [14], the system named is Escherichia coli. The experiment is described as follows: The compound was tested in vitro for minimum inhibitory concentration against Escherichia coli 257. The class given is functional. The method in brief:
as §2

A further experiment concerns Streptococcus pneumoniae. Briefly: The compound was tested in vitro for minimum inhibitory concentration against Streptococcus pneumoniae 6301. The class given is functional. The method in brief:
(§5)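 Streptococci tested by agar dilution on brain heart infusion agar with 20 units/mL bovine liver catalase. Final drug range 128 to 0.0156 μg/mL by 2-fold steps, extended to 0.000977 μg/mL when required. Inoculum about 3×10^4 CFU/spot from overnight broth diluted 100-fold. MIC after overnight incubation at 36 °C.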

The next experiment has as its system Klebsiella pneumoniae. Briefly: The compound was tested in vitro for minimum inhibitory concentration against Klebsiella pneumoniae A. It counts as functional. The method in brief:
as §2

A further experiment has as its system Serratia marcescens. The experiment is described as follows: The compound was tested in vitro for minimum inhibitory concentration against Serratia marcescens 1071. It counts as functional. Summed up: as §2
In the next experiment the test system is Streptococcus pyogenes. The experiment is described as follows: The compound was tested in vitro for minimum inhibitory concentration against Streptococcus pyogenes. It counts as functional. The method in brief: as §5
For experiment [15], the species on record is Mus musculus. The experiment is described as follows: Effective dose against mouse infected with Streptococcus pneumoniae 6301(LDs-5623). The class given is functional. Summed up: (§6)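 Mouse protection test in CD1 Swiss albino mice (18-20 g) given an intraperitoneal challenge (0.5 mL of diluted culture), expressed as a multiple of LD50. A single subcutaneous dose of 1.0 mL test solution was given at the dorsal neck base within 5 min of infection. Dose range 250 to 0.05 mg/kg. Six mice per group. ED50 (protective dose) by Reed-Muench.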

Experiment [16] has as its system Escherichia coli. The experiment is described as follows: The compound was tested in vitro for minimum inhibitory concentration against Escherichia coli TEM-1. It counts as functional. The method in brief: as §2
For experiment [17], the species on record is Mus musculus. The experiment is described as follows: Effective dose against mouse infected with Staphylococcus aureus 753 (MR) (LDs-6). It counts as functional. Summed up:
as §6

The test system of experiment [18] is Escherichia coli. Briefly: Minimum inhibitory concentration required to inhibit the activity of Escherichia coli ATCC 25922. The class given is functional. Summed up: as §2
Experiment [19] concerns Escherichia coli. Briefly: The compound was evaluated for the inhibition of [14C]- Pen G binding to Escherichia coli UB1005 penicillin-binding protein 2 66 kDa. The method in brief:
as §1

The subject of the next experiment is Proteus vulgaris. Briefly: The compound was tested in vitro for minimum inhibitory concentration against Proteus vulgaris 1028 BC. It counts as functional. The method in brief: as §3
The test system of experiment [20] is Escherichia coli. The experiment is described as follows: Minimum inhibitory concentration for inhibition of [14C]- Pen G binding to Escherichia coli UB1005. It counts as functional. The method in brief:
(§7)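 Penicillin-binding protein assay using solubilized membranes from sonicated E. coli UB1005. Binding was read as inhibition of [14C]penicillin G binding to the PBPs.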

For experiment [21], the system named is Escherichia coli. The experiment is described as follows: The compound was evaluated for the inhibition of [14C]- Pen G binding to Escherichia coli UB1005 PBP2 66 kDa. The class given is functional. The method in brief: as §7
In experiment [22] the test system is Escherichia coli. The experiment is described as follows: The compound was evaluated for the inhibition of [14C]- Pen G binding to Escherichia coli UB1005 PBP3 60 kDa. It counts as functional. Summed up:
as §7

In experiment [23] the test system is Escherichia coli. Briefly: The compound was evaluated for the inhibition of [14C]- Pen G binding to Escherichia coli UB1005 PBP1a 90 kDa. It counts as functional. The method in brief: as §7
Experiment [24] deals with Escherichia coli. Briefly: The compound was evaluated for the inhibition of [14C]- Pen G binding to Escherichia coli UB1005 PBP1b 90 kDa. The class given is functional. The method in brief: as §7
Experiment [25] relates to Staphylococcus aureus. The experiment is described as §4. The class given is functional, staphylococcus aureus smith. Summed up: as §2

Values after ≈ are worked out from the molar mass of the structure shown.

As for `CO/N=C(\C(=O)N[C@@H]1C(=O)N2C(C(=O)O)=C(COC(=O)N3CCN(c4cc5c(cc4F)c(=O)c(C(=O)O)cn5C4CC4)CC3)CS[C@H]12)c1csc(N)n1`, the Inhibitory concentration was 100 µg/mL in the experiment with Escherichia coli [1], 0.5 µg/mL in the experiment with Escherichia coli [7], 30 µg/mL in the experiment on Escherichia coli [10] and greater than 100 µg/mL in the experiment on Escherichia coli [19]. In addition, the MIC (as a rule, the lowest concentration that inhibits growth of the organism) against Micrococcus luteus stood at 0.031 µg/mL (≈ 0.0402 µM); against Proteus mirabilis, 0.063 µg/mL (≈ 0.0817 µM); with Citrobacter freundii it was 0.125 µg/mL (≈ 0.162 µM); in the experiment with Pseudomonas aeruginosa [4] it was 1 µg/mL (≈ 1.3 µM); against Escherichia coli [5] it was 0.5 µg/mL (≈ 0.649 µM); against Staphylococcus aureus [6], 2 µg/mL (≈ 2.59 µM). The MIC was 2 µg/mL (≈ 2.59 µM) in the experiment on Staphylococcus aureus [8]; 0.5 µg/mL (≈ 0.649 µM) in the experiment on Escherichia coli [9]; 0.25 µg/mL (≈ 0.324 µM) with Enterococcus faecalis; 0.5 µg/mL (≈ 0.649 µM) against Staphylococcus aureus [11]; 0.031 µg/mL (≈ 0.0402 µM) in the experiment with Escherichia coli [12]; less than 0.016 µg/mL in the experiment on Enterobacter cloacae. The MIC was 1 µg/mL (≈ 1.3 µM) against Pseudomonas aeruginosa [13]; 0.031 µg/mL (≈ 0.0402 µM) against Escherichia coli [14]; less than 0.016 µg/mL against Streptococcus pneumoniae; 0.125 µg/mL (≈ 0.162 µM) against Klebsiella pneumoniae; 0.25 µg/mL (≈ 0.324 µM) with Serratia marcescens; less than 0.016 µg/mL in the experiment with Streptococcus pyogenes. For the same compound, the MIC in the experiment with Escherichia coli [16] turned out to be 0.063 µg/mL (≈ 0.0817 µM); against Escherichia coli [18], 0.03 µg/mL (≈ 0.0389 µM); against Proteus vulgaris, 0.063 µg/mL (≈ 0.0817 µM). Also, in the experiment with Escherichia coli [2], the concentration for half-maximal inhibition (IC50) (in general, the midpoint of a concentration-inhibition curve) came to 0.9 µg/mL (≈ 1.17 µM). Further, the median effective dose (ED50) – broadly, the dose at which the effect has come halfway, by size or by number of responders – was 33 mg/kg in the experiment listed under Mus musculus [3], 10 mg/kg in the experiment filed under Mus musculus [15] and 28 mg/kg in the experiment listed under Mus musculus [17].

Compound `CCN1CCN(C(=O)N[C@@H](C(=O)N[C@@H]2C(=O)N3C(C(=O)O)=C(CSc4nnnn4C)CS[C@H]23)c2ccc(O)cc2)C(=O)C1=O` [CEFOPERAZONE] showed an MIC against Escherichia coli [20] of 1 µg/mL (≈ 1.55 µM). Further, the Inhibitory concentration is 2 µg/mL in the experiment on Escherichia coli [21], less than 0.1 µg/mL with Escherichia coli [22], 10 µg/mL with Escherichia coli [23] and 10 µg/mL with Escherichia coli [24].

Regarding `CC(=O)OCC1=C(C(=O)O)N2C(=O)[C@@H](NC(=O)COc3ccccc3)[C@H]2SC1`, the Inhibitory concentration was 0.5 µg/mL in the experiment on Escherichia coli [1], 10 µg/mL with Escherichia coli [7], 100 µg/mL in the experiment on Escherichia coli [10] and greater than 100 µg/mL in the experiment with Escherichia coli [19]. Also, the MIC was 0.125 µg/mL (≈ 0.308 µM) against Micrococcus luteus; 32 µg/mL (≈ 78.7 µM) in the experiment on Proteus mirabilis; greater than 128 µg/mL in the experiment with Citrobacter freundii; greater than 128 µg/mL against Pseudomonas aeruginosa [4]; greater than 128 µg/mL against Escherichia coli [5]; 128 µg/mL (≈ 315 µM) in the experiment with Staphylococcus aureus [8]. For the same compound, the MIC against Enterococcus faecalis was 32 µg/mL (≈ 78.7 µM); against Staphylococcus aureus [11], 0.063 µg/mL (≈ 0.155 µM); in the experiment on Escherichia coli [12] it was 128 µg/mL (≈ 315 µM); against Enterobacter cloacae, greater than 128 µg/mL; against Pseudomonas aeruginosa [13], greater than 128 µg/mL; in the experiment with Escherichia coli [14], 64 µg/mL (≈ 157 µM). Further, the MIC is 0.125 µg/mL (≈ 0.308 µM) against Streptococcus pneumoniae; 128 µg/mL (≈ 315 µM) against Staphylococcus aureus [25]; 128 µg/mL (≈ 315 µM) in the experiment on Klebsiella pneumoniae; greater than 128 µg/mL against Serratia marcescens; 0.125 µg/mL (≈ 0.308 µM) with Streptococcus pyogenes; 128 µg/mL (≈ 315 µM) against Escherichia coli [16]. Moreover, the MIC in the experiment on Proteus vulgaris is greater than 128 µg/mL.
